Screening data deposited in PubChem by several laboratories.
Hits are enriched below; roughly 4.1% of the tested compounds scored in any of these assays.
DNA FID counter: displaces DNA intercalator in HCV helicase counter-screen | DNA fluorescent intercalator displacement, fluorescence | inhibition, % at 7.9 µM | 290,000 compounds, 0.17% hits | AID 1845; in the data active = inhibition above about 37%;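 also: 0% = vehicle and 100% = reference compound; higher means more ethidium bromide displaced from hairpin DNA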
T cruzi inh: T. cruzi replication inhibition; T. cruzi beta-gal in NIH3T3, luminescence, 90 h; inhibition, % (test concentration not listed); 300,000 compounds, 1.4% hits;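 active = mean inhibition across valid replicates above about 55%, limit read from the data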;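 also: signal also drops with host cell toxicity which is not excluded here; 0% = plate median of DMSO wells and 100% = zero luminescence signal; higher percent means less beta-gal luminescence so fewer parasites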
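compound dosing = single 50 nL compound addition per well in DMSO | material = NIH/3T3 host cells with β-galactosidase reporter T. cruzi | input = 5,000 host fibroblasts per well | timing = ≥90 h infection period, 3 h prior cell attachment | read-out basis = percent inhibition of parasite-derived β-gal signal | detection = GalScreen β-gal luminescence, detergent lysis, 60 min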
MEKK3 PB1 HTS: MEKK3-MEK5 PB1 interaction, increase or decrease; binding response (% of control), % at 10 µM; Q99759; 290,000 compounds, 1.4% hits; bead-based flow cytometry, Alexa488-MEK5 binding to MEKK3; actives lie on both sides; 0 = blocked by unlabeled MEK5, 100 = vehicle;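 active = binding response more than 3 SD above or below the average of its plate-row segment, actives on both sides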;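 also: Alexa488 bead fluorescence after subtracting the streptavidin-only scavenger bead signal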
Target sequence (Q99759 whole entry, looked up): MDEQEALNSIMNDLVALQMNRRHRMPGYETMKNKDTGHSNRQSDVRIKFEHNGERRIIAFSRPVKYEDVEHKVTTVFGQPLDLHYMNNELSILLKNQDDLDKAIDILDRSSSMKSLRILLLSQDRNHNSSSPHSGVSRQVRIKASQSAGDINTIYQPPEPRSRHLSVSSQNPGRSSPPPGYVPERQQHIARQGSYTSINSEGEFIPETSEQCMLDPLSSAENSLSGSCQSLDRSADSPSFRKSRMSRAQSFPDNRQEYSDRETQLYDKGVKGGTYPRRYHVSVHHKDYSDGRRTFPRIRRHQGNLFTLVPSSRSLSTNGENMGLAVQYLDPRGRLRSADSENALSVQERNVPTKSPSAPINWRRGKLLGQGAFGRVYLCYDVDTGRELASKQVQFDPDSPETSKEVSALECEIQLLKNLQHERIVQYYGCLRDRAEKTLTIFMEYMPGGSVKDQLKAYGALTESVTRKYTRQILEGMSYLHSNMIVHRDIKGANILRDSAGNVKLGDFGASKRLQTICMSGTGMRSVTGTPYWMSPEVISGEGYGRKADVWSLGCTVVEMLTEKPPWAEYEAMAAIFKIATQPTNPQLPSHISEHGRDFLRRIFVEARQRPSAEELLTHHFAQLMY
NS3 helicase inh: HCV NS3 helicase inhibition; NS3 helicase DNA unwinding, Cy5 molecular beacon fluorescence; inhibition, % at 10.9 µM; 290,000 compounds, 0.56% hits; AID 1800;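 active = inhibition above the mean of all tested compounds plus 3 SD, set per campaign, cut at about 35% in these data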;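 also: 0% = DMSO wells and 100% = thioflavine S control wells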
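Assay system: hepatitis C virus NS3 helicase domain fragment enzyme. Also added: annealed dual-labelled DNA beacon duplex, ATP-started. Timing: 1 h reaction at 25 °C, ATP-initiated. Technique: Cy5 fluorescence at 0 and 60 min, beacon hairpin quenching. Evaluation: % inhibition of unwinding. Replication: one well per compound.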
MEKK2mut PB1 HTS: signal of MEK5 binding to mutant human MEKK2 PB1 domain. percent response, % at 10 µM. bead flow cytometry, Alexa488-MEK5 binding to MEKK2 mutant. 290,000 compounds, 0.35% hits; in the data active = percent response above about 24%, passing the limit was not always enough
MEKK2 WT-MEK5: raises or lowers MEK5 binding to wildtype human MEKK2 PB1 domain | Q9Y2U5 | bead flow cytometry, Alexa488-MEK5 binding to MEKK2 WT; actives lie on both sides | binding response (% of control), % at 10 µM | 290,000 compounds, 1.1% hits | AID 1531; in the data active = binding response below about 67% or above about 130%
MEKK2wt confirm: raises or lowers MEK5 binding to wildtype human MEKK2, retest; shares compounds with MEKK3 PB1 HTS; bead flow cytometry, Alexa488-MEK5 binding to MEKK2 WT; actives lie on both sides; binding response (% of control), % at 10 µM; 5,900 compounds, 2.4% hits; AID 1892; in the data active = binding response below about 16% or above about 210%; inactive = in between
MEKK2mut confirm: signal of MEK5 binding to mutant human MEKK2, retest | shares compounds with MEKK3 PB1 HTS | bead flow cytometry, Alexa488-MEK5 binding to MEKK2 mutant | percent response, % at 10 µM | 5,900 compounds, 2% hits | AID 1893; in the data active = percent response mostly above about 71%, no sharp cut-off; inactive = mostly below about 38%;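 also: higher means compound restores mutant binding toward wildtype level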
MEKK3-MEK5 inh: confirmation of inhibitors of MEK5 binding to human MEKK3; 5,900 compounds, 1.8% hits; shares compounds with MEKK3 PB1 HTS; binding response (% of control), % at 10 µM; AID 1894; bead flow cytometry, Alexa488-MEK5 binding to MEKK3; stronger effect = lower value;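 active = binding response below 72% of control, or above a set upper limit, though filed actives all read lower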;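 also: 100% = DMSO only wells and 0% = binding blocked by excess unlabeled MEK5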
* = called active by the depositor; ! = not confirmed by another sample; [ ] = dose if it differs, or a comment.

How did Cc1c2cnn(CC(=O)N3CCC4(CC3)OCCO4)c(=O)c2c(C)n1Cc1ccccc1Cl do in these assays?
DNA FID counter: -53; T cruzi inh: -4; MEKK3 PB1 HTS: 97; NS3 helicase inh: 1; MEKK2mut PB1 HTS: -1; MEKK2 WT-MEK5: 100

What do the screens show for `O=C(O)c1[nH]c(=O)[nH]c(=O)c1F`?
DNA FID counter: 6; T cruzi inh: -8; MEKK3 PB1 HTS: 95; NS3 helicase inh: -15; MEKK2mut PB1 HTS: -9; MEKK2 WT-MEK5: 95

Results for Cc1c(CCN)ccc2c1[nH]c1ccccc12 ?
DNA FID counter: 11; T cruzi inh: -5; MEKK3 PB1 HTS: 101; NS3 helicase inh: -22; MEKK2mut PB1 HTS: 12; MEKK2 WT-MEK5: 120

How did O=C1Nc2cc(C(=O)N3CCC4(CC3)OCCO4)ccc2NC1CSCc1cccc(F)c1 (centres undefined) do in these assays?
DNA FID counter: -28; T cruzi inh: -8; MEKK3 PB1 HTS: 100; NS3 helicase inh: 0; MEKK2mut PB1 HTS: 4; MEKK2 WT-MEK5: 102

What do the screens show for `CCOc1cc(C2C(C#N)=C(N)Oc3c2c(=O)oc2ccccc32)ccc1OC(=O)c1cccs1` (centres undefined)?
DNA FID counter: -33; T cruzi inh: -7; MEKK3 PB1 HTS: 129*; NS3 helicase inh: 22; MEKK2mut PB1 HTS: 0; MEKK2 WT-MEK5: 100; MEKK2wt confirm: 94; MEKK2mut confirm: -1; MEKK3-MEK5 inh: 102

Results for CCC1=Nc2cc(C(=O)N3CCC4(CC3)OCCO4)ccc2Sc2ccc(C)cc21 ?
DNA FID counter: -50; T cruzi inh: 22; MEKK3 PB1 HTS: 99; NS3 helicase inh: 21; MEKK2mut PB1 HTS: -3; MEKK2 WT-MEK5: 98

What do the screens show for `Cc1ccccc1-[n+]1c(-c2ccccc2)cc(-c2ccccc2)cc1-c1ccccc1`?
T cruzi inh: 41

What do the screens show for `O=C1N(c2cccc(Cl)c2)C(c2cccnc2)N2CCCN12` (centres undefined)?
DNA FID counter: -6; T cruzi inh: 8; MEKK3 PB1 HTS: 74*[inhibitor]; NS3 helicase inh: 3; MEKK2mut PB1 HTS: -11; MEKK2 WT-MEK5: 77; MEKK2wt confirm: 101; MEKK2mut confirm: -1; MEKK3-MEK5 inh: 103

Results for CC(=NCCO)c1c(O)n(C2CCCCC2)c(=O)[nH]c1=O ?
DNA FID counter: -6; T cruzi inh: -22; MEKK3 PB1 HTS: 93; NS3 helicase inh: -2; MEKK2mut PB1 HTS: -5; MEKK2 WT-MEK5: 96

Results for CCCCCCCSc1cc(OC)c(CCN(C)C)cc1OC ?
DNA FID counter: 32; T cruzi inh: 40; MEKK3 PB1 HTS: 104; NS3 helicase inh: -88; MEKK2mut PB1 HTS: 28*; MEKK2 WT-MEK5: 147*; MEKK2wt confirm: 155; MEKK2mut confirm: 21; MEKK3-MEK5 inh: 100

Results for CC(C)C(C)(NC(=O)c1cccn(Cc2ccc3c(c2)OC(F)(F)O3)c1=O)C(N)=O (centres undefined) ?
DNA FID counter: -31; T cruzi inh: -16; MEKK3 PB1 HTS: 100; NS3 helicase inh: -7; MEKK2mut PB1 HTS: 0; MEKK2 WT-MEK5: 101

Results for Cc1cc(OCCN2CC2)c2ccccc2n1 ?
DNA FID counter: 6; T cruzi inh: 8; MEKK3 PB1 HTS: 93; NS3 helicase inh: -15; MEKK2mut PB1 HTS: 15; MEKK2 WT-MEK5: 141*; MEKK2wt confirm: 172; MEKK2mut confirm: 51; MEKK3-MEK5 inh: 110

What do the screens show for `c1ccc(CNc2c3c(nc4ccccc24)CCC3)cc1`?
DNA FID counter: 14; T cruzi inh: 35; MEKK3 PB1 HTS: 100; NS3 helicase inh: -40; MEKK2mut PB1 HTS: 1; MEKK2 WT-MEK5: 122

Results for CC[C@@H]1C(=O)OC[C@@H]1Cc1cncn1C ?
DNA FID counter: -2; T cruzi inh: -10; MEKK3 PB1 HTS: 88; NS3 helicase inh: 0; MEKK2mut PB1 HTS: 4; MEKK2 WT-MEK5: 55*![inhibitor]; MEKK2wt confirm: 99; MEKK2mut confirm: -5; MEKK3-MEK5 inh: 99

Results for CN1/C(=C\C=Nc2ccccc2)C(C)(C)c2ccccc21 ?
DNA FID counter: -4; T cruzi inh: 15; MEKK3 PB1 HTS: 80; NS3 helicase inh: -8; MEKK2mut PB1 HTS: 1; MEKK2 WT-MEK5: 0.0*[inhibitor]; MEKK2wt confirm: 104; MEKK2mut confirm: 4; MEKK3-MEK5 inh: 100

How did Nc1c(C(=O)NCc2ccco2)c2nc3ccccc3nc2n1CCN1CCCCC1 do in these assays?
DNA FID counter: 9; T cruzi inh: 69*; MEKK3 PB1 HTS: 122*; NS3 helicase inh: -1; MEKK2mut PB1 HTS: 29*; MEKK2 WT-MEK5: 146*; MEKK2wt confirm: 139; MEKK2mut confirm: 16; MEKK3-MEK5 inh: 105

How did c1ccc(-c2[nH]c[n+](CC3CO3)c2-c2ccccc2)cc1 (centres undefined) do in these assays?
DNA FID counter: 5; MEKK3 PB1 HTS: 104; NS3 helicase inh: -65; MEKK2mut PB1 HTS: 40; MEKK2 WT-MEK5: 152*; MEKK2wt confirm: 110; MEKK2mut confirm: 0; MEKK3-MEK5 inh: 100

What do the screens show for `Clc1cc(Cl)cc(NC2=NCCS2)c1`?
DNA FID counter: -10; MEKK3 PB1 HTS: 93; NS3 helicase inh: -8; MEKK2mut PB1 HTS: -8; MEKK2 WT-MEK5: 98

How did Oc1ccc(C(=C(Cl)Cl)c2ccc(O)cc2)cc1 do in these assays?
DNA FID counter: 4; T cruzi inh: -13; MEKK3 PB1 HTS: 107; NS3 helicase inh: -41; MEKK2mut PB1 HTS: 4; MEKK2 WT-MEK5: 106

Results for O=C(N/N=C/c1c(O)n(CCC2=CCCCC2)c(=O)[nH]c1=O)c1ccccc1 ?
DNA FID counter: -28; T cruzi inh: -10; MEKK3 PB1 HTS: 149*; NS3 helicase inh: 12; MEKK2mut PB1 HTS: 1; MEKK2 WT-MEK5: 111; MEKK2wt confirm: 100; MEKK2mut confirm: -1; MEKK3-MEK5 inh: 104

How did CCCCn1c(C)c(C(=O)O)c2cc(OC)ccc21 do in these assays?
DNA FID counter: 1; T cruzi inh: -13; MEKK3 PB1 HTS: 81*[inhibitor]; NS3 helicase inh: -9; MEKK2mut PB1 HTS: -7; MEKK2 WT-MEK5: 85; MEKK2wt confirm: 107; MEKK2mut confirm: 8; MEKK3-MEK5 inh: 103
